From article PMC5598146 (Toxicology Reports, 2015) come the findings set out here.

Data set [1] in a line: Relative oral bioavailability of sodium, phosphate and hemisulfate salts in rats. The note with it: single oral 30 mg/kg, male rats. In kind it is in vivo, Sprague-Dawley rats. In a few lines:
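Male Sprague-Dawley rats, 4/group, received a single 30 mg/kg oral gavage dose in 1% methylcellulose of either parent acid or its sodium, phosphate or sulfate salt. Jugular-catheter blood was drawn at about 15 and 30 min and at 1, 2, 4, 8 and 24 h. Plasma parent was measured by LC/MS/MS with an internal standard. Relative AUClast and Cmax were corrected for molecular-weight differences.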

The subject of data set [2] is S. typhimurium strains TA98 and TA100. Kind of data set: Abbreviated Ames. It is filed as cell-based. The method, boiled down:
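Salmonella TA98 and TA100 plate-incorporation assay per OECD 471, run with and without rat liver S9. Test compound and its decarboxylated impurity were tested at concentrations up to and including 5000 µg/plate, with vehicle and positive controls. Revertant colony counts were compared with vehicle control, and bacterial toxicity was recorded.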

For orientation: Cmax means the highest concentration seen after dosing. As for `Cc1nc2cccc(OCC(C)(C)C(=O)NC(C)C)c2c(N)c1C(=O)O.Cc1nc2cccc(OCC(C)(C)C(=O)NC(C)C)c2c(N)c1C(=O)O.O=S(=O)(O)O` [S1638], in data set [1], the Cmax/Equiv. dose came to 1.377 ng/mL/mg/kg. The Cmax in data set [1] (S9632 measured in plasma) is 34.80 ± 7.55 ng/mL. Besides, the “%Cmax Relative to S9632” value in data set [1] (corrected for molecular weight, 30 mg/kg) is listed as 106.7%.
With `Cc1cc(N)c2c(OCC(C)(C)C(=O)NC(C)C)cccc2n1` [S9379, 4-amino-5-(3-(isopropylamino)-2,2-dimethyl-3-oxopropoxy)-2-methylquinoline], in data set [2] (TA98 and TA100 without metabolic activation), the “Concentration with cytotoxicity (reduction in the background lawn)” value worked out at 5000 μg/plate. Also, the “Mutagenicity, result” value in data set [2] (plate incorporation, up to 5000 μg/plate, ±S9) is recorded as “not mutagenic”.
